The species named for one assay is Homo sapiens. Put plainly: In vitro inhibition of endothelial capillary tube formation by the compound at 50 uM concentration. The format is functional. The method, boiled down:
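Endothelial cells plated on a thin Matrigel layer with angiogenic factor (bFGF/VEGF), incubated 4-6 h to form tubelike structures. Compounds added at 5 concentrations (100, 50, 25, 10, 5 µM). Tube formation quantified by image analysis. Value is % inhibition at 50 µM.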

The target of another assay is Neutrophil collagenase (Homo sapiens, UniProt P22894). In words: In vitro inhibitory activity against recombinant matrix metalloprotease-8 was determined. Summed up: (§1)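 Commercial recombinant MMP-1, -2, -3, -8 or -9 at four levels (1-50 ng) incubated 3 h with their respective substrates. Compounds at four to six concentrations (0.1-100 µM). Colorimetric change read on an ELISA reader. IC50 calculated from the kinetic data.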
Neutrophil collagenase, sequence (P22894 whole entry): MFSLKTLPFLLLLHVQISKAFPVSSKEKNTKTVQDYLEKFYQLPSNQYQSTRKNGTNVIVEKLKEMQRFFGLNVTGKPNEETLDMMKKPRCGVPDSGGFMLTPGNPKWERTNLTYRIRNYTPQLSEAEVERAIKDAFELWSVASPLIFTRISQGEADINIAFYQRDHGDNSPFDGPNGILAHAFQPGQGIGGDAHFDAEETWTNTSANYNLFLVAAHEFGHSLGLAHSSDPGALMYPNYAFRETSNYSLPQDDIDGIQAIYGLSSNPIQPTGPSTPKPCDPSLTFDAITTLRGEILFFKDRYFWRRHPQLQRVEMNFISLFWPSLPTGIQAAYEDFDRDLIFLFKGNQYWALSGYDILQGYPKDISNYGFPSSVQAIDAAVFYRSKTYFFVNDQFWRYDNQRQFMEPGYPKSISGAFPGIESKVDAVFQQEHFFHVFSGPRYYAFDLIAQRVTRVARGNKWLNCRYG

The next assay has as its target T1, Interstitial collagenase (Homo sapiens, UniProt P03956).
T1 sequence (P03956 whole entry): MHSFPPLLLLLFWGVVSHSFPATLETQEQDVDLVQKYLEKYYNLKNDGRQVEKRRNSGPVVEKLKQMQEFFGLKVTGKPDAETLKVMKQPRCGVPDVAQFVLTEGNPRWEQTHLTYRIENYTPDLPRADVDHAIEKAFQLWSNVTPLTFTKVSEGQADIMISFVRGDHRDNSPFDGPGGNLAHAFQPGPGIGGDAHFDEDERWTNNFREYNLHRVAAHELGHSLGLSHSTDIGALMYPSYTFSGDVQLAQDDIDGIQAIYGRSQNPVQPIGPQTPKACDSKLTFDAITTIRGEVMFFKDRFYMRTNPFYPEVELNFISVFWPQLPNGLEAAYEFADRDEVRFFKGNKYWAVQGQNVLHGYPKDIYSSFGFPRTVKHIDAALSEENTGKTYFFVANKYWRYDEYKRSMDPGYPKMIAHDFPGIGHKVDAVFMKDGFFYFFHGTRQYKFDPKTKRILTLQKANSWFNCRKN
Put plainly: In vitro inhibitory activity against recombinant matrix metalloprotease-1 was determined. The method, boiled down: as §1

In assay [1] the target is Matrix metalloproteinase-9 (Homo sapiens, UniProt P14780). Put plainly: In vitro inhibitory activity against recombinant matrix metalloprotease-9 was determined. The method, boiled down: as §1
Matrix metalloproteinase-9, sequence (P14780 whole entry): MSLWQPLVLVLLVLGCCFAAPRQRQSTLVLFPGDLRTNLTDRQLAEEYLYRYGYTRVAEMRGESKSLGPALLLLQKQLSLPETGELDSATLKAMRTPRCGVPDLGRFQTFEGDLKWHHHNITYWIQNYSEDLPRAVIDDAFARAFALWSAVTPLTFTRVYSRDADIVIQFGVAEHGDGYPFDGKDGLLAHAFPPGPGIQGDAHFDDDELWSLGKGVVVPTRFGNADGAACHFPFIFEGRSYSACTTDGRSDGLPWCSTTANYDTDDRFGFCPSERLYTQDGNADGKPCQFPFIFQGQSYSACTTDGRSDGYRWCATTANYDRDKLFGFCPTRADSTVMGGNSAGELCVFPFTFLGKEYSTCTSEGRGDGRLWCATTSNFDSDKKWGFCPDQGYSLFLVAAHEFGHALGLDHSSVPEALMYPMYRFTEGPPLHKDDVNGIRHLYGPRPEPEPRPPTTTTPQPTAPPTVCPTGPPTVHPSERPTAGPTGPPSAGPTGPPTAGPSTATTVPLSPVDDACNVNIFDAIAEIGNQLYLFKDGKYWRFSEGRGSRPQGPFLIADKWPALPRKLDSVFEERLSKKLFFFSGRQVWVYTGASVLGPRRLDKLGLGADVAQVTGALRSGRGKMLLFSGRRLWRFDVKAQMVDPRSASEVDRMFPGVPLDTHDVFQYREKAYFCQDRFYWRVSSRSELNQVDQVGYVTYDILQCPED
A further assay deals with Stromelysin-1 (Homo sapiens, UniProt P08254). In words: In vitro inhibitory activity against recombinant matrix metalloprotease-3 was determined. The method, boiled down: as §1
Stromelysin-1, sequence (P08254 whole entry): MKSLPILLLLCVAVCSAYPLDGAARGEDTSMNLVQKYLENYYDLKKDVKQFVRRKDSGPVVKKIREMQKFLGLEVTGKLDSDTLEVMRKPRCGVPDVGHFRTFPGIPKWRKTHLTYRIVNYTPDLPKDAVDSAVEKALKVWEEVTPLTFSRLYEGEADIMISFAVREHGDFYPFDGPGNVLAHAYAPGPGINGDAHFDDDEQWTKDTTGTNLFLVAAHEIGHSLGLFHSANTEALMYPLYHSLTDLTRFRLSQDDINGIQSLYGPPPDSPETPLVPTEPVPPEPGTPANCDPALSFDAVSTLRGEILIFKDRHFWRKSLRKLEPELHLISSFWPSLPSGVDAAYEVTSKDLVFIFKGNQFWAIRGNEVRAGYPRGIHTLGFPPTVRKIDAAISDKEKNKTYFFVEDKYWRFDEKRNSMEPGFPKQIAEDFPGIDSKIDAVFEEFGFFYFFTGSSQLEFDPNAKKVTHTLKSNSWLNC
The target in assay [2] is 72 kDa type IV collagenase (Homo sapiens, UniProt P08253). Put plainly: In vitro inhibitory activity against recombinant matrix metalloprotease-2 was determined. Summed up: as §1
72 kDa type IV collagenase, sequence (P08253 whole entry): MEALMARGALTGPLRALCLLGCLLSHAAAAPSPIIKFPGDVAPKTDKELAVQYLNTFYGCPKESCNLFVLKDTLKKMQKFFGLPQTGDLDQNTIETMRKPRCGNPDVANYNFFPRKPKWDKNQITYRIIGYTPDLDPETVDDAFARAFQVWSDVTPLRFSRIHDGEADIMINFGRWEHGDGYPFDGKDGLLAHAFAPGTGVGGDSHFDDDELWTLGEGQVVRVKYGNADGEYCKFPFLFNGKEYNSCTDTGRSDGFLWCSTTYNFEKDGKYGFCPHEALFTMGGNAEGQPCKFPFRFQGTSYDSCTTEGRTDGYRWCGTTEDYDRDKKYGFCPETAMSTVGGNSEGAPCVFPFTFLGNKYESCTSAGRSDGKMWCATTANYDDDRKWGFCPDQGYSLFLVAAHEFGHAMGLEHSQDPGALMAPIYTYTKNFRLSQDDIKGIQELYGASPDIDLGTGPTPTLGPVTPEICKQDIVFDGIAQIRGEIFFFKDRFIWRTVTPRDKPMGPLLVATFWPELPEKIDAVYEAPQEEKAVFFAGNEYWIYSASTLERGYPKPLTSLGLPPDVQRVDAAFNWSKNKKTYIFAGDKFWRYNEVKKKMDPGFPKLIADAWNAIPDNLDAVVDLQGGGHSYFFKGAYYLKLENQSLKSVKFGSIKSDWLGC
A further assay relates to B16-F10. In words: Inhibition of lung metastasis formation after 3 weeks treatment with 50 mg/kg of compound in mice injected with 50000 B16F10 tumor cells into the tail vein. The format is functional. To be noted: Mus musculus, 504 h. The method, boiled down:
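Experimental metastasis in mice: 50 000 B16F10 melanoma cells injected into the tail vein. Compound given ip daily at 50 mg/kg for 3 weeks. Mice sacrificed at day 21, lungs fixed, and surface tumor foci counted. Value is % inhibition of lung metastasis formation.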

In a further assay the test system is NIH3T3. Put plainly: In vitro inhibition of invasion of NIH 3T3 cells across the reconstituted basement membrane by the compound at 50 uM concentration in Boyden chamber chemoinvasion assay; Inactive. The note with it: Mus musculus. The format is functional, cell-based.

Calls of active or inactive are those of the source. No cut-off for these calls is given here.

The inhibition is the share of the control response that was lost under treatment. The term IC50 denotes the concentration needed to halve the response being measured. Consider `CCCCNC(=O)P(=O)(O)O` [SODIUM HYDROGEN (BUTYLAMINO)CARBONYLPHOSPHONATE], for which the inhibition in the assay filed under Homo sapiens amounted to 20%. In addition, the IC50 was more than 100 µM at Neutrophil collagenase; 25 µM at Interstitial collagenase; more than 100 µM in assay [1]; more than 100 µM on Stromelysin-1; 2 µM in assay [2].
The inhibition in vivo is how much of the control response was suppressed. In the assay listed under Homo sapiens, `CC(C)NC(=O)P(=O)(O)O` [(ISOPROPYLAMINO)CARBONYLPHOSPHONIC ACID] showed an inhibition of 55%. Also, the IC50 on Neutrophil collagenase was 50 µM; at Interstitial collagenase it was 50 µM; in assay [1], 2 µM; on Stromelysin-1 it was more than 100 µM; in assay [2], 1 µM. This molecule had an inhibition in vivo at 50 mg/kg with B16-F10 of 40%.
For `O=C(NC1CCC1)P(=O)(O)O` [(CYCLOBUTYLAMINO)CARBONYLPHOSPHONIC ACID], the 50% inhibitory concentration (IC50) was 0.04 µM at Neutrophil collagenase; more than 100 µM at Interstitial collagenase; more than 100 µM in assay [1]; more than 100 µM at Stromelysin-1; 0.15 µM in assay [2]. Moreover, the inhibition in vivo at 50 mg/kg with B16-F10 was found to be 60%.
Consider `O=C(NCCc1ccccc1)P(=O)(O)O` [PHENETHYLCARBAMOYLPHOSPHONIC ACID], for which the IC50 at Neutrophil collagenase is more than 100 µM; on Interstitial collagenase, 80 µM; in assay [1] it was more than 100 µM; at Stromelysin-1, 90 µM; in assay [2] it was 20 µM.
`O=C(NC1CCCCCC1)P(=O)(O)O` [(CYCLOHEPTYLAMINO)CARBONYLPHOSPHONIC ACID] showed an inhibition in the assay filed under Homo sapiens of 45%. For the same molecule, the half-inhibitory concentration (IC50) was more than 100 µM on Neutrophil collagenase; more than 100 µM on Interstitial collagenase; more than 100 µM in assay [1]; more than 100 µM at Stromelysin-1; 4 µM in assay [2]. In addition, the inhibition in vivo at 50 mg/kg with B16-F10 came to 69%.
In the case of `CCC(CC)NC(=O)P(=O)(O)O`, the IC50 is 10 µM at Neutrophil collagenase; 80 µM on Interstitial collagenase; more than 100 µM in assay [1]; more than 100 µM on Stromelysin-1; 3 µM in assay [2].
`O=C(NC1CCCCC1)P(=O)(O)O` [(CYCLOHEXYLAMINO)CARBONYLPHOSPHONIC ACID] showed an inhibition in the assay filed under Homo sapiens of 50%. Also, the IC50 was more than 100 µM at Neutrophil collagenase, 0.1 µM on Interstitial collagenase, more than 100 µM in assay [1] and 3 µM on Stromelysin-1. The molecule also gave an inhibition in vivo at 50 mg/kg in the assay on B16-F10 of 37%.
Regarding `CC(C)CNC(=O)P(=O)(O)O.NC1CCCCC1` [CYCLOHEXANAMINIUM HYDROGEN (ISOBUTYLAMINO)CARBONYLPHOSPHONATE], the half-maximal inhibitory concentration (IC50) on Neutrophil collagenase was 1 µM; at Interstitial collagenase, 40 µM; in assay [1], more than 100 µM; on Stromelysin-1, more than 100 µM; in assay [2], more than 100 µM. Also, in the assay on NIH3T3, the inhibition result is “inactive”.
`O=C(NCC1CCCCC1)P(=O)(O)O` [CYCLOHEXYLMETHYLCARBAMOYLPHOSPHONIC ACID] showed an inhibition in the assay listed under Homo sapiens of 53%. The figures for the IC50 on Neutrophil collagenase, at Interstitial collagenase and at Stromelysin-1 were 80 µM, 30 µM and 1 µM, respectively. In the assay on B16-F10, this molecule returned an inhibition in vivo at 50 mg/kg of 69%.
As to `CCN(CC)C(=O)P(=O)(O)O` [(DIETHYLAMINO)CARBONYLPHOSPHONIC ACID], the half-inhibitory concentration (IC50) at Neutrophil collagenase was 70 µM; at Interstitial collagenase, 30 µM; in assay [1] it was more than 100 µM; on Stromelysin-1, 30 µM; in assay [2], 1 µM. The inhibition result in the assay on NIH3T3 is “inactive”.
On to `CC(C)CCNC(=O)P(=O)(O)O.NC1CCCCC1`, for which the concentration for half-maximal inhibition (IC50) at Neutrophil collagenase is 50 µM; on Interstitial collagenase, more than 100 µM; in assay [1], more than 100 µM; at Stromelysin-1, more than 100 µM; in assay [2], 30 µM. Moreover, the inhibition entry in the assay on NIH3T3 was “inactive”.
As for `CCCCN(CCCC)C(=O)P(=O)(O)O` [(DIBUTYLAMINO)CARBONYLPHOSPHONIC ACID], the half-inhibitory concentration (IC50) on Neutrophil collagenase was 90 µM; on Interstitial collagenase, 70 µM; in assay [1] it was more than 100 µM; on Stromelysin-1, 30 µM; in assay [2], 50 µM. Moreover, in the assay on NIH3T3, the inhibition result was “inactive”.
The molecule `O=C(NC1CCCCCCC1)P(=O)(O)O` [(CYCLOOCTYLAMINO)CARBONYLPHOSPHONIC ACID] displayed an inhibition in the assay filed under Homo sapiens of 25%. In addition, the half-maximal inhibitory concentration (IC50) on Neutrophil collagenase is 4 µM; at Interstitial collagenase, more than 100 µM; in assay [1], more than 100 µM; on Stromelysin-1, more than 100 µM; in assay [2], 1 µM.
In the case of `CCC(C)NC(=O)P(=O)(O)O` (configuration not stated), the inhibition in the assay listed under Homo sapiens was 20%. Further, the IC50 on Neutrophil collagenase was more than 100 µM; on Interstitial collagenase, 40 µM; in assay [1] it was more than 100 µM; on Stromelysin-1, 80 µM; in assay [2], 3 µM.
For `O=C(N1CCCCC1)P(=O)(O)O`, the concentration for half-maximal inhibition (IC50) at Neutrophil collagenase was more than 100 µM; at Interstitial collagenase, 70 µM; in assay [1], 0.5 µM; on Stromelysin-1 it was 90 µM; in assay [2], 1 µM. Also, in the assay on NIH3T3, the inhibition entry is “inactive”.
As for `O=C(N1CCOCC1)P(=O)(O)O`, the half-maximal inhibitory concentration (IC50) at Neutrophil collagenase was 30 µM; on Interstitial collagenase, 50 µM; in assay [1], more than 100 µM; on Stromelysin-1, 1 µM; in assay [2] it was more than 100 µM. For the same molecule, in the assay with NIH3T3, the inhibition entry is “inactive”.
With `CCCNC(=O)P(=O)(O)O` [(PROPYLAMINO)CARBONYLPHOSPHONIC ACID], the 50% inhibitory concentration (IC50) on Neutrophil collagenase is more than 100 µM; on Interstitial collagenase, 20 µM; in assay [1], 20 µM; on Stromelysin-1, 50 µM; in assay [2], 0.3 µM.
Take `CCOP(=O)(O)C(=O)NC1CCCCC1` [LITHIUM ETHYL (CYCLOHEXYLAMINO)CARBONYLPHOSPHONATE]: the IC50 is more than 100 µM on Neutrophil collagenase; 1.5 µM at Interstitial collagenase; more than 100 µM in assay [1]; more than 100 µM at Stromelysin-1; 30 µM in assay [2].
`O=C(NC1CC1)P(=O)(O)O` [(CYCLOPROPYLAMINO)CARBONYLPHOSPHONIC ACID]: the IC50 at Neutrophil collagenase is 0.2 µM; on Interstitial collagenase, more than 100 µM; in assay [1], more than 100 µM; at Stromelysin-1, more than 100 µM; in assay [2], 0.5 µM.
Take `CNC(=O)P(=O)(O)O` [(METHYLAMINO)CARBONYLPHOSPHONIC ACID]: the concentration for half-maximal inhibition (IC50) is 20 µM on Neutrophil collagenase; more than 100 µM at Interstitial collagenase; more than 100 µM in assay [1]; 90 µM at Stromelysin-1; 0.02 µM in assay [2]. The molecule further registered an inhibition in vivo at 50 mg/kg in the assay on B16-F10 of 55%.
The molecule `O=C(NC1CCCC1)P(=O)(O)O` [(CYCLOPENTYLAMINO)CARBONYLPHOSPHONIC ACID] gave an inhibition in the assay listed under Homo sapiens of 70%. Also, the 50% inhibitory concentration (IC50) on Neutrophil collagenase was more than 100 µM; at Interstitial collagenase, 0.5 µM; in assay [1], more than 100 µM; on Stromelysin-1 it was more than 100 µM. This molecule came in with an inhibition in vivo at 50 mg/kg with B16-F10 of 72%.
As for `CCNC(=O)P(=O)(O)O` [(ETHYLAMINO)CARBONYLPHOSPHONIC ACID], the IC50 was 30 µM at Neutrophil collagenase; 50 µM on Interstitial collagenase; 3 µM in assay [1]; 100 µM at Stromelysin-1; 5 µM in assay [2].

Values taken from ChEMBL document CHEMBL1137078, “Carbamoylphosphonates, a new class of in vivo active matrix metalloproteinase inhibitors. 1. Alkyl- and cycloalkylcarbamoylphosphonic acids” (J Med Chem, 2004).
